According to ChEMBL document CHEMBL2384906, “Biological activity, design, synthesis and structure activity relationship of some novel derivatives of curcumin containing sulfonamides” (Eur J Med Chem, 2013):
≈ marks a conversion by molar mass, not a printed value. Calls of active or inactive are those of the source. The calls are words filed in the database; no cut-off is given here.

Legend:
Salmonella typhi [1] = experiment: Antimicrobial activity against Salmonella typhi ATCC 23564 assessed as diameter of inhibition zone at 40 uM after 24 hrs by Kirby -Baur disc diffusion method; type: functional; conditions: Salmonella enterica subsp. enterica serovar Typhi
Salmonella typhi [2] = experiment: Antimicrobial activity against Salmonella typhi ATCC 23564 assessed as diameter of inhibition zone at 80 uM after 24 hrs by Kirby -Baur disc diffusion method; type: functional, Salmonella enterica subsp. enterica serovar Typhi; conditions: Salmonella enterica, ATCC 23564, 24 h; read-out: DIZ
Staphylococcus aureus [3] = experiment: Antimicrobial activity against Staphylococcus aureus ATCC 11632 after 24 hrs by broth micro serial dilution method; type: functional; conditions: ATCC 11632, 24 h
How it was run: (§1)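 This was broth microdilution in autoclaved Mueller-Hinton broth. 150 µL of compound per well was serially diluted […], and 50 µL of test organism was added. Plates were incubated 24 h at 37 °C and optical density was read.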

Staphylococcus aureus [4] = experiment: Antimicrobial activity against Staphylococcus aureus ATCC 11632 assessed as diameter of inhibition zone at 40 uM after 24 hrs by Kirby -Baur disc diffusion method; type: functional; conditions: ATCC 11632, 24 h, read-out: DIZ
How it was run: (§2)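 Kirby-Bauer disc diffusion was used. Acetone stocks (160 µM) were serially doubled down to 80, 40 and 20 µM. 4 µL of each went onto 5 mm sterile paper discs, which were dried 30 min at 50 °C. Inoculum was 1.5 × 10⁸ CFU/mL diluted to 3 × 10² CFU/mL, and 50 µL was spread on Mueller-Hinton agar. After 24 h at 37 °C the inhibition-zone diameter was measured. Ciprofloxacin served as positive control.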

Curvularia lunata [5] = experiment: Antifungal activity against Curvularia lunata MTCC 581 after 48 hrs; type: functional; conditions: MTCC 581, 48 h
Curvularia lunata [6] = experiment: Antifungal activity against Curvularia lunata MTCC 581 assessed as zone of inhibition at 80 uM after 48 hrs by disc diffusion method; type: functional; conditions: MTCC 581, 48 h, read-out: IZ
How it was run: (§3)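 Spores from 4-day potato dextrose agar cultures, suspended in sterile water at 1.5 × 10⁵ CFU/mL. 0.2 mL was spread on potato dextrose agar. 5 mm filter-paper discs soaked with test compound were laid on the lawn. Incubation was 48 h at 28 °C, then the inhibition zone was measured in mm. Fluconazole was the positive control and acetone the negative control.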

Trichoderma viride [7] = experiment: Antifungal activity against Trichoderma viride MTCC 1107 assessed as zone of inhibition at 20 uM after 48 hrs by disc diffusion method; type: functional; conditions: MTCC 1107, 48 h, read-out: IZ; how it was run: as §3
Curvularia lunata [8] = experiment: Antifungal activity against Curvularia lunata MTCC 581 assessed as zone of inhibition at 40 uM after 48 hrs by disc diffusion method; type: functional; conditions: MTCC 581, 48 h, read-out: IZ; how it was run: as §3
Salmonella typhi [9] = experiment: Antimicrobial activity against Salmonella typhi ATCC 23564 assessed as diameter of inhibition zone at 20 uM after 24 hrs by Kirby -Baur disc diffusion method; type: functional; conditions: Salmonella enterica subsp. enterica serovar Typhi
Curvularia lunata [10] = experiment: Antifungal activity against Curvularia lunata MTCC 581 assessed as zone of inhibition at 20 uM after 48 hrs by disc diffusion method; type: functional; conditions: MTCC 581, 48 h, read-out: IZ; how it was run: as §3
Aspergillus niger [11] = experiment: Antifungal activity against Aspergillus niger MTCC 1108 after 48 hrs; type: functional
Escherichia coli [12] = experiment: Antimicrobial activity against Escherichia coli ATCC 35218 assessed as diameter of inhibition zone at 20 uM after 24 hrs by Kirby -Baur disc diffusion method; type: functional; conditions: ATCC 35218, 24 h, read-out: DIZ; how it was run: as §2
Bacillus cereus [13] = experiment: Antimicrobial activity against Bacillus cereus MTCC 7350 assessed as diameter of inhibition zone at 40 uM after 24 hrs by Kirby -Baur disc diffusion method; type: functional; how it was run: as §2
Trichoderma viride [14] = experiment: Antifungal activity against Trichoderma viride MTCC 1107 assessed as zone of inhibition at 40 uM after 48 hrs by disc diffusion method; type: functional; conditions: MTCC 1107, 48 h, read-out: IZ; how it was run: as §3
Aspergillus flavus [15] = experiment: Antifungal activity against Aspergillus flavus MTCC 1021 after 48 hrs; type: functional
QG-56 = experiment: Cytotoxicity against human QG56 cells after 24 hrs by MTT assay; type: functional, cell-based
How it was run: (§4)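 The MTT assay seeded 5 × 10⁴ cells per well and grew them 24 h in RPMI 1640 with compound at 2.5–200 µM. Medium without cells was the blank and adriamycin the positive control. MTT was added for 4 h at 37 °C, formazan was solubilised, and absorbance was read at 570 nm. IC50 is the concentration that cuts viability 50% against untreated cells.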

Bacillus cereus [16] = experiment: Antimicrobial activity against Bacillus cereus MTCC 7350 after 24 hrs by broth micro serial dilution method; type: functional; conditions: MTCC 7350, 24 h; how it was run: as §1
HeLa = experiment: Cytotoxicity against human HeLa cells after 24 hrs by MTT assay; type: functional, cell-based; how it was run: as §4
Escherichia coli [17] = experiment: Antimicrobial activity against Escherichia coli ATCC 35218 assessed as diameter of inhibition zone at 80 uM after 24 hrs by Kirby -Baur disc diffusion method; type: functional; conditions: ATCC 35218, 24 h, read-out: DIZ; how it was run: as §2
Escherichia coli [18] = experiment: Antimicrobial activity against Escherichia coli ATCC 35218 assessed as diameter of inhibition zone at 40 uM after 24 hrs by Kirby -Baur disc diffusion method; type: functional; conditions: ATCC 35218, 24 h, read-out: DIZ; how it was run: as §2
Pseudomonas aeruginosa [19] = experiment: Antimicrobial activity against Pseudomonas aeruginosa ATCC 15499 after 24 hrs by broth micro serial dilution method; type: functional; conditions: ATCC 15499, 24 h; how it was run: as §1
Staphylococcus aureus [20] = experiment: Antimicrobial activity against Staphylococcus aureus ATCC 11632 assessed as diameter of inhibition zone at 80 uM after 24 hrs by Kirby -Baur disc diffusion method; type: functional; conditions: ATCC 11632, 24 h, read-out: DIZ; how it was run: as §2
Bacillus cereus [21] = experiment: Antimicrobial activity against Bacillus cereus MTCC 7350 assessed as diameter of inhibition zone at 80 uM after 24 hrs by Kirby -Baur disc diffusion method; type: functional; conditions: MTCC 7350, 24 h, read-out: DIZ; how it was run: as §2
Staphylococcus aureus [22] = experiment: Antimicrobial activity against Staphylococcus aureus ATCC 11632 assessed as diameter of inhibition zone at 20 uM after 24 hrs by Kirby -Baur disc diffusion method; type: functional; how it was run: as §2
HCT-116 = experiment: Cytotoxicity against human HCT116 cells after 24 hrs by MTT assay; type: functional, cell-based; how it was run: as §4
Mus musculus = experiment: Antiinflammatory activity in mouse assessed as inhibition of carrageenan-induced increase in paw volume at 200 mg/kg administered 1 hr prior to carrageenan challenge measured after 3 hrs relative to control; type: functional
How it was run: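 Mice were fasted 2 h and placed in groups of five. Controls received saline i.p. Phenylbutazone was given at 100 mg/kg i.p., curcumin at 200 mg/kg i.p., and derivatives at 200 mg/kg. After 1 h, 0.1 mL of 1% carrageenan in saline was injected subplantar into the right hind paw. Paw volume was followed by plethysmometer for 3 h, and % inhibition was calculated as (Vc − Vt)/Vc × 100.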

Trichoderma viride [23] = experiment: Antifungal activity against Trichoderma viride MTCC 1107 assessed as zone of inhibition at 80 uM after 48 hrs by disc diffusion method; type: functional; conditions: MTCC 1107, 48 h, read-out: IZ; how it was run: as §3
Bacillus cereus [24] = experiment: Antimicrobial activity against Bacillus cereus MTCC 7350 assessed as diameter of inhibition zone at 20 uM after 24 hrs by Kirby -Baur disc diffusion method; type: functional; how it was run: as §2
Aspergillus flavus [25] = experiment: Antifungal activity against Aspergillus flavus MTCC 1021 assessed as zone of inhibition at 80 uM after 48 hrs by disc diffusion method; type: functional; how it was run: as §3
Escherichia coli [26] = experiment: Antimicrobial activity against Escherichia coli ATCC 35218 after 24 hrs by broth micro serial dilution method; type: functional; conditions: ATCC 35218, 24 h; how it was run: as §1
Pseudomonas aeruginosa [27] = experiment: Antimicrobial activity against Pseudomonas aeruginosa ATCC 15499 assessed as diameter of inhibition zone at 80 uM after 24 hrs by Kirby -Baur disc diffusion method; type: functional; how it was run: as §2
Salmonella typhi [28] = experiment: Antimicrobial activity against Salmonella typhi ATCC 23564 after 24 hrs by broth micro serial dilution method; type: functional, Salmonella enterica subsp. enterica serovar Typhi; conditions: Salmonella enterica, ATCC 23564, 24 h
Trichoderma viride [29] = experiment: Antifungal activity against Trichoderma viride MTCC 1107 after 48 hrs; type: functional; conditions: MTCC 1107, 48 h
HepG2 = experiment: Cytotoxicity against human HepG2 cells after 24 hrs by MTT assay; type: functional, cell-based; how it was run: as §4
Aspergillus niger [30] = experiment: Antifungal activity against Aspergillus niger MTCC 1108 assessed as zone of inhibition at 80 uM after 48 hrs by disc diffusion method; type: functional; how it was run: as §3

For `COc1ccc(NS(=O)(=O)c2ccc(/N=N/c3c(/C=C/c4ccc(O)c(OC)c4)nn(-c4ccccc4)c3/C=C/c3ccc(O)c(OC)c3)cc2)nn1`, the “diameter of the inhibition zone (DIZ)” value (Salmonella typhi [1]) was “inactive”, the zone of inhibition at 80 µM (Salmonella typhi [2]) was 10 mm and the MIC (Staphylococcus aureus [3]) was greater than 80 µM. The zone of inhibition at 40 µM (Staphylococcus aureus [4]) was 7 mm, the MIC (Curvularia lunata [5]) was 20 µM (≈ 14.6 µg/mL) and the zone of inhibition at 80 µM (Curvularia lunata [6]) was 19 mm. For the same molecule, the zone of inhibition at 20 µM (Trichoderma viride [7]) was 12 mm, the zone of inhibition at 40 µM (Curvularia lunata [8]) was 16 mm and the “diameter of the inhibition zone (DIZ)” value (Salmonella typhi [9]) was “inactive”. The zone of inhibition at 20 µM (Curvularia lunata [10]) was 12 mm, the MIC (Aspergillus niger [11]) was “inactive” and the zone of inhibition at 20 µM (Escherichia coli [12]) was 8 mm. For the same molecule, the “diameter of the inhibition zone (DIZ)” value (Bacillus cereus [13]) was “inactive”, the zone of inhibition at 40 µM (Trichoderma viride [14]) was 16 mm and the MIC (Aspergillus flavus [15]) was “inactive”. It also gave an IC50 (QG-56) of 100 µM, an MIC (Bacillus cereus [16]) greater than 80 µM and an IC50 (HeLa) of 50 µM. The zone of inhibition at 80 µM (Escherichia coli [17]) was 11 mm, the zone of inhibition at 40 µM (Escherichia coli [18]) was 9 mm and the MIC (Pseudomonas aeruginosa [19]) was greater than 80 µM. For the same molecule, the zone of inhibition at 80 µM (Staphylococcus aureus [20]) was 9 mm, the zone of inhibition at 80 µM (Bacillus cereus [21]) was 9 mm and the “diameter of the inhibition zone (DIZ)” value (Staphylococcus aureus [22]) was “inactive”. For the same molecule, the IC50 (HCT-116) was “Not Active”, the inhibition in vivo at 200 mg/kg (Mus musculus) was 45.1% and the zone of inhibition at 80 µM (Trichoderma viride [23]) was 19 mm. The “diameter of the inhibition zone (DIZ)” value (Bacillus cereus [24]) was “inactive”, the “inhibition zone (IZ)” value (Aspergillus flavus [25]) was “inactive” and the MIC (Escherichia coli [26]) was greater than 80 µM. For the same molecule, the “diameter of the inhibition zone (DIZ)” value (Pseudomonas aeruginosa [27]) was “inactive”, the MIC (Salmonella typhi [28]) was greater than 80 µM and the MIC (Trichoderma viride [29]) was 40 µM (≈ 29.3 µg/mL). The IC50 (HepG2) was greater than 100 µM and the “inhibition zone (IZ)” value (Aspergillus niger [30]) was “inactive”.
